Cl transport mod: KCC2 cotransporter modulators, thallium flux, primary screen, cell-based, HEK293 KCC2, FluoZin-2 fluorescence, MLSMR. Solute carrier family 12 member 5 (Homo sapiens), Q9H2X9. KCC2 cells, thallium flux FluoZin-2 fluorescence. B-score of Tl+ flux slope (higher = more flux/activation; lower = inhibition) at 10 µM. 2.2% of 190,000 active. AID 1456, 2008;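 active means thallium flux slope and its plate-corrected score both differing from the plate sample mean at a set confidence after two filtering rounds, in either direction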;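 further: slope of fluorescence scaled to starting intensity during 10 to 20 s after thallium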
PMI act: activators of human PMI, primary screen, biochemical, fluorescence intensity, near-Km mannose 6-phosphate. purified human PMI, coupled resazurin fluorescence, 20 min; hits give high values; 1 = vehicle control, 0 substrate-free wells. 0.005% of 190,000 active. activation factor at 20 µM;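 active means activation factor of 2 or more at 20 µM, relative to plate controls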
PMI act hi M6P: human PMI activators, high substrate, primary screen, biochemical, fluorescence intensity, near-saturating mannose 6-phosphate. Mannose-6-phosphate isomerase (Homo sapiens), P34949. coupled PMI enzyme assay, resazurin fluorescence, 20 min; hits give high values; 1 = untreated enzyme, 0 = substrate-free blank. activation factor at 20 µM. 0.34% of 190,000 active;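 active means activation factor of 2 or more at 20 µM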
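Test system: human phosphomannose isomerase with PGI, G6PDH, diaphorase coupling enzymes / Doses: 20 µM compound, 1% DMSO / Times: enzyme reaction with compound 20 min at room temperature / Measured by: Diaphorase-driven resazurin-to-resorufin fluorescence, excitation 544, emission 590 nm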
ROMK mod: ROMK potassium channel modulators, primary screen, cell-based, thallium flux, MLSMR library | AID 1918, 2009 | B-score at 10 µM | 2% of 130,000 active | ATP-sensitive inward rectifier potassium channel 1 (Homo sapiens), P48048 | Tet-inducible ROMK, thallium flux fluorescence; actives lie on both sides;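 active means signal ratio slope over the read window, or its plate-corrected B-score, at least 3 SD from the plate mean, either direction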;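 further: B-score of the F/F0 ratio slope over 7 to 12 s after thallium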
Target sequence (P48048 whole entry, looked up): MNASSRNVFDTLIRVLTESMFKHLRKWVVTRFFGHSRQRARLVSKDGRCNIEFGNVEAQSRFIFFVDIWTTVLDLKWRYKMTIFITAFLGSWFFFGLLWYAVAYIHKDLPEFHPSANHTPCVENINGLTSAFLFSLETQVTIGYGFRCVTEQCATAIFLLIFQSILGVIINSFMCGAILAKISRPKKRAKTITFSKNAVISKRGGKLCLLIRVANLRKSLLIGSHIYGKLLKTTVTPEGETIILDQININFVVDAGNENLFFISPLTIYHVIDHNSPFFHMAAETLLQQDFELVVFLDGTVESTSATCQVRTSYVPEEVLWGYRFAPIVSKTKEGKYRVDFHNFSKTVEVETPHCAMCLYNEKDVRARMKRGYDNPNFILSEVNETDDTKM
ABCB1 inh: ABCB1 efflux pump inhibitors, primary screen, cell-based, multiplex, flow cytometry, ABCG2 counter-screen. ATP-dependent translocase ABCB1 (Homo sapiens), P08183. CCRF-Adr cells, JC-1 efflux. inhibition, % at 6.6 µM. 0.067% of 190,000 active. AID 1326, 2008; in the data active means inhibition above about 40%;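 further: 0% = vehicle and 100% = reference inhibitor; higher value means more JC-1 retained so stronger ABCB1 efflux block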
ABCG2 block: ABCG2 efflux pump inhibitors, primary screen, multiplex with ABCB1, IgMXP3 cells, flow cytometry. JC-1 efflux. 0.1% of 190,000 active. AID 1325, 2008. Broad substrate specificity ATP-binding cassette transporter ABCG2 (Homo sapiens), Q9UNQ0. inhibition, % at 6.6 µM;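 active means inhibition above 80%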;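 further: 0% = DMSO and 100% = nicardipine control wells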
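Times: 10 min at 25 °C | Test system: Two drug-resistant human cell lines, ABCG2 and ABCB1 | Quantity: 3 million cells/mL final, two lines in 1:1 ratio | Signal: Flow cytometry, 530 nm JC-1 signal | Dosing: Compound at 6.6 µM | Controls: Nicardipine and DMSO wells | Reagent: JC-1 as fluorescent efflux pump substrate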
KCC2 sec1: KCC2 modulators in sodium-free buffer, confirmation, cell-based, HEK293 KCC2, thallium flux, secondary assay. shares compounds with Cl transport mod. FluoZin2 fluorescence; hits give high values. normalised thallium flux (F/F0 slope) at 10 µM. 15% of 3,700 active. AID 1713, 2009;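 active means thallium flux slope above the same plate's solvent-only control mean plus 3 SD; inconclusive means the two replicate wells disagree; inactive means no significant difference from solvent-only control wells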
KCC2 bumet counter: thallium flux persisting under bumetanide in KCC2 cells, confirmation, counter-screen for KCC2 modulator project, cell-based, HEK293 KCC2, FluoZin2, secondary assay 3; shares compounds with Cl transport mod; normalized thallium flux at 10 µM; 49% of 3,700 active; HEK293-KCC2 + bumetanide/ouabain; hits give high values;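 active means thallium entry rate above the same plate's blocked-transporter control wells by more than 3 SD; inconclusive means the two repeat wells disagree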;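 further: raw slope of fluorescence over initial fluorescence between 10 and 20 s after thallium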
KCC2 sec2: KCC2 modulators without ouabain present, confirmation, cell-based, HEK293 KCC2, thallium flux, FluoZin2, secondary assay 2. shares compounds with Cl transport mod. thallium flux FluoZin2 fluorescence; actives lie on both sides; F/F0 rise rate, 10–20 s post-thallium. normalized thallium flux at 10 µM. 23% of 3,700 active;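 active means thallium flux slope more than 3 SD above or below the plate's solvent-only control mean, mostly below; inconclusive means the two repeat wells disagreed; inactive means no significant shift from solvent-only controls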;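 further: raw slope with 0.1% DMSO as baseline and bumetanide as block control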
HEK293 Tl flux: thallium flux modulation in parental HEK cells, confirmation, counter-screen for KCC2 modulator project, cell-based, counterscreen 1 | shares compounds with Cl transport mod | HEK293 parental cells, thallium flux FluoZin2, ouabain; baseline-ratio fluorescence slope, 10–20 s after thallium | thallium flux rate (normalised fluorescence) at 10 µM | 46% of 3,700 active | AID 1716, 2009;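 active means thallium flux rate significantly above the same plate's solvent-only control wells, beyond their mean plus 3 SD; inconclusive means the two replicate wells gave conflicting results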
KCC2 retest ouab: KCC2 inhibitors and activators, ouabain retest, confirmation, HEK-KCC2 cells; HEK293-KCC2, thallium flux FluoZin2 fluorescence; bidirectional: low = inhibitor, high = activator; raw Tl+ flux slope (below DMSO = inhibition, above = activation) at 10 µM; 48% of 3,700 active; AID 1717, 2009; shares compounds with Cl transport mod;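 active means thallium flux slope beyond 3 SD from same-plate DMSO control mean in most replicates, usually higher, sometimes lower; inconclusive means repeat tests gave conflicting results; inactive means no significant difference from controls in most replicates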;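 further: slope of initial-normalized fluorescence between seconds 10 and 20 after thallium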
HEK293 Tl flux2: native HEK Tl+ uptake effects, second counter-screen – HEK cells, counterscreen 2, counter-screen for KCC2 modulator project, confirmation | thallium flux slope at 10 µM | AID 1718, 2009 | HEK293 parental, thallium flux FluoZin-2 fluorescence slope | 33% of 3,700 active | shares compounds with Cl transport mod;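 active means thallium flux slope above the same plate's solvent-control mean plus 3 SD in both duplicate wells; inconclusive means duplicate wells that disagreed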;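 further: run without ouabain in cells lacking the KCC2 cotransporter; slope of fluorescence scaled to its starting value between 10 and 20 s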
Active calls of the source: *; u = inconclusive; x = not tested or not shown. Rows were chosen to be rich in hits. Some 3.3% of all compounds tested hit in one or more screens of this group.

SMILES | Cl transport mod | PMI act | PMI act hi M6P | ROMK mod | ABCB1 inh | ABCG2 block | KCC2 sec1 | KCC2 bumet counter | KCC2 sec2 | HEK293 Tl flux | KCC2 retest ouab | HEK293 Tl flux2
Cc1ccnc(NC(=S)NC(=O)c2cncc(Br)c2)c1 | 8.5* | 0.9 | 0.9 | -0.11 | 0 | 1 | 0.0068 | 0.019* | 0.032 | 0.015* | u | 0.014*
Cc1oc2cc(O)cc(C)c2c(=O)c1-c1cnn(-c2ccccc2)c1 | -1.9 | 0.8 | 0.9 | -0.58 | -1 | -3 | 0.0084 | 0.006 | 0.034 | 0.0038 | 0.018 | 0.011
CCC(c1nnc(SCc2nc3ccccc3s2)n1Cc1ccccc1)N(C)C (configuration not stated) | x | 1 | 0.9 | -1.6 | 2 | 4 | 0.015 | 0.0046 | u | 0.0066 | 0.014 | 0.0099
Cc1ccc(OCCC(=O)OCC(=O)N2c3ccccc3CC2C)cc1 (configuration not stated) | -5.1* | 0.9 | 0.9 | x | 0 | -1 | 0.0077 | 0.0049 | 0.025* | 0.0072 | 0.017* | 0.0096
Cc1c(C(=O)OCC(=O)NCc2ccc3c(c2)OCO3)cccc1[N+](=O)[O-] | -0.029 | 1 | 1.1 | x | 1 | 8 | x | x | x | x | x | x
O=C1ON=C(c2ccccc2)/C1=C/c1ccc(OS(=O)(=O)c2ccccc2)cc1 | -0.12 | 1.1 | 1.2 | x | -1 | -2 | x | x | x | x | x | x
C=C1CCC2C(C)(C)[C@H](O)CC[C@@]2(C)[C@@H]1COc1cc(=O)oc2ccccc12 (some centres not stated) | 0.12 | 0.8 | 0.9 | -0.061 | 1 | 4 | x | x | x | x | x | x
Cc1cc(=O)c(C(=O)O)cn1Nc1ccc(Cl)cc1 | -0.54 | 0.9 | 1 | -0.0069 | 0 | 0 | x | x | x | x | x | x
O=C(/C=C/c1ccccc1)CC(=O)c1ccccc1O | 6.8* | 0.9 | 1.1 | x | 0 | 6 | 0.0054 | 0.011* | 0.031 | 0.013* | u | 0.015*
Cc1nc(N2CCN(Cc3ccccc3)CC2)c(C#N)c2c1COC(C)(C)C2 | -3.4* | 1 | 1 | 0.57 | 1 | 2 | 0.0056 | 0.003 | 0.021* | u | 0.011* | 0.0093
Clc1ccccc1C(c1ccccc1)(c1ccccc1)n1ccnc1 | -4.3* | 1.1 | 1 | -1.1 | 2 | -1 | 0.0095 | 0.0054 | 0.033 | 0.0057* | 0.019 | 0.01
Cc1ccc(S(=O)(=O)N2CCCC2C(=O)Nc2nc3c(s2)CCCC3)cc1 (configuration not stated) | -3.2* | 0.9 | 0.9 | x | 1 | 21 | 0.0078 | 0.0053 | 0.035 | 0.0068 | 0.016* | 0.011
